Columns and labels:
[1] = target: T1, Adenosine receptor A2a (Homo sapiens, UniProt P29274); test: Displacement of [3H]ZM241385 from human adenosine A2A receptor expressed in human HeLa cells at 10 uM after 30 mins by beta scintillation counting; type: cell-based
How it was run: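 Single-point screen at 10 µM on HeLa-A2A membranes (10 µg protein), Tris/EDTA/MgCl2 buffer with adenosine deaminase, pH 7.4. 3 nM [3H]ZM241385, 30 min at 25 °C, in duplicate. Nonspecific binding with 50 µM NECA. Percent inhibition.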

[2] = target: T2, Adenosine receptor A3 (Homo sapiens) (UniProt P0DMS8); test: Displacement of [3H]NECA from human adenosine A3 receptor expressed in human HeLa cells at 10 uM after 180 mins by beta scintillation counting; type: cell-based
T2 sequence (whole entry): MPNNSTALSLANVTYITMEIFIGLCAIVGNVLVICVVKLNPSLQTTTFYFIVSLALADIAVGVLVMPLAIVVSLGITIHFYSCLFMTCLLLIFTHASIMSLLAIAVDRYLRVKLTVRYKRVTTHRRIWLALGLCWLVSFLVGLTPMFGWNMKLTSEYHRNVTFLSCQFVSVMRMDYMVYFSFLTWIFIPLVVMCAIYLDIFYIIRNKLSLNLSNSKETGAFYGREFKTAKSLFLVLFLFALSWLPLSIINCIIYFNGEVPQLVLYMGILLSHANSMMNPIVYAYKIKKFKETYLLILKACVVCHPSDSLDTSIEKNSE
How it was run: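 HeLa-A3 membranes (90 µg protein) in 50 mM Tris-HCl, 1 mM EDTA, 5 mM MgCl2, 2 UI/mL adenosine deaminase, pH 7.4. Test compound at 10 µM with 30 nM [3H]NECA, 180 min at 25 °C, in triplicate. Nonspecific binding with 100 µM (R)-PIA. Percent inhibition read after GF/B filtration.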

[3] = target: T3, Adenosine receptor A2b (Homo sapiens) (UniProt P29275); test: Displacement of [3H]DPCPX from human adenosine A2B receptor expressed in HEK293 cells at 10 uM after 30 mins by beta scintillation counting; type: cell-based
T3 sequence (whole entry): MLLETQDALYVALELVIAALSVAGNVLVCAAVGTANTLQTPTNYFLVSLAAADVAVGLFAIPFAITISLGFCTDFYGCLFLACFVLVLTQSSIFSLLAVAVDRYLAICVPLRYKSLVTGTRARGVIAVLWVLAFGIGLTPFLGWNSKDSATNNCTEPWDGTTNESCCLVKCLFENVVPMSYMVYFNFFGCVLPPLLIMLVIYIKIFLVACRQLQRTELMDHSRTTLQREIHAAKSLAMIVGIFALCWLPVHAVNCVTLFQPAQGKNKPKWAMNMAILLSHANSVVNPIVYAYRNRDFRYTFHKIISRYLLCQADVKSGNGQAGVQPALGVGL
How it was run: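 Percent inhibition at 10 µM in HEK-293-A2B membranes (18 µg protein), pH 6.5 Tris buffer with benzamidine, bacitracin and adenosine deaminase. 35 nM [3H]DPCPX, 30 min at 25 °C, in duplicate. Nonspecific binding with 400 µM NECA.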

[4] = target: T4, Adenosine receptor A1 (Homo sapiens) (UniProt P30542); test: Displacement of [3H]DPCPX from human adenosine A1 receptor expressed in CHO cells at 10 uM after 60 mins by beta scintillation counting; type: cell-based
T4 sequence (whole entry): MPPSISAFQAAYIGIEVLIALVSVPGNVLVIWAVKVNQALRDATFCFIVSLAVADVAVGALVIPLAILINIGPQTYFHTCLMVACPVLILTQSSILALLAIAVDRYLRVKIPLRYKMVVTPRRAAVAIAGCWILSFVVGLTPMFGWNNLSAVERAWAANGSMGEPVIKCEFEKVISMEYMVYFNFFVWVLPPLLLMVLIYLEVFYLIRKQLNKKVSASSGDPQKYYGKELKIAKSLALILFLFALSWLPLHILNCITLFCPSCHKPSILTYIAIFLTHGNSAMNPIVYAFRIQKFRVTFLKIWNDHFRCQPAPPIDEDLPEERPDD
How it was run: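 CHO-A1 membranes (15 µg protein) in Hepes/NaCl/MgCl2 buffer with adenosine deaminase, pH 7.4. Test compound at 10 µM with 2 nM [3H]DPCPX, 60 min at 25 °C, in duplicate. Nonspecific binding with 10 µM (R)-PIA. Percent inhibition read after filtration.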

[5] = target: T1, Adenosine receptor A2a; test: Displacement of [3H]ZM241385 from human adenosine A2A receptor expressed in human HeLa cells after 30 mins by beta scintillation counting; type: cell-based
How it was run: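 HeLa-A2A membranes (10 µg protein) in 50 mM Tris-HCl, 1 mM EDTA, 10 mM MgCl2, 2 UI/mL adenosine deaminase, pH 7.4, with 3 nM [3H]ZM241385. Nonspecific binding with 50 µM NECA. Incubated 30 min at 25 °C, in duplicate. Six concentrations (10 nM-100 µM); IC50 by nonlinear regression, converted to Ki by Cheng-Prusoff.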

[6] = target: T1, Adenosine receptor A2a; test: Antagonist activity at human adenosine A2A receptor expressed in CHO cells assessed as inhibition of NECA-induced cAMP accumulation incubated for 15 mins prior to NECA-induction measured after 15 mins by enzyme immunoassay relative to control; type: functional, cell-based
How it was run: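 Stably transfected CHO cells grown with dialyzed FBS, washed in DMEM F-12 with 25 mM HEPES pH 7.4 and 30 μM rolipram. Antagonist preincubated 15 min, then NECA (0.1 nM-1 mM) added for a further 15 min. cAMP measured by enzyme immunoassay. NECA curves fitted to a sigmoidal equation; pKB derived from the EC50 shift at one antagonist concentration.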

[7] = target: T5, Adenosine receptor A2b (Homo sapiens, UniProt P29275); test: Displacement of [3H]DPCPX from human adenosine A2B receptor expressed in HEK293 cells after 30 mins by beta scintillation counting; type: cell-based
T5 sequence (P29275 whole entry): T3 sequence (whole entry)
How it was run: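 HEK-293-A2B membranes (18 µg protein) in 50 mM Tris-HCl, 1 mM EDTA, 10 mM MgCl2, 0.1 mM benzamidine, 10 µg/mL bacitracin, 2 UI/mL adenosine deaminase, pH 6.5, with 35 nM [3H]DPCPX. Nonspecific binding with 400 µM NECA. Incubated 30 min at 25 °C, in duplicate. Six concentrations (10 nM-100 µM); IC50 by nonlinear regression, Ki by Cheng-Prusoff.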

T1 sequence (P29274 whole entry): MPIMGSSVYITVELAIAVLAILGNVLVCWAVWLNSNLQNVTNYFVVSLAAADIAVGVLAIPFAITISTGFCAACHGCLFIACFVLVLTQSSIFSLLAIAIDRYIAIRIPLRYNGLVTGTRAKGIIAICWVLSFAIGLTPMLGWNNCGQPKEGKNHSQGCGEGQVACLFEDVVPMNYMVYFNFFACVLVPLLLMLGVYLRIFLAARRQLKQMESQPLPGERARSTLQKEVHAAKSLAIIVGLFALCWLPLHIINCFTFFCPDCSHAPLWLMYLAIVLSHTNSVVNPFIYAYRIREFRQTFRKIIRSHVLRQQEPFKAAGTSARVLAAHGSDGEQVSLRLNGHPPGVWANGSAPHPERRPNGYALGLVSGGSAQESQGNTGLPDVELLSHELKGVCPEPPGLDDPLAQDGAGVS

inhibition [1] | inhibition [2] | inhibition [3] | inhibition [4] | Ki [5] | pKb [6] | Ki [7] | Structure (SMILES)
13% | 15% | 35% | 27% |  |  |  | COc1cccc2cc(C(=O)NCC(=O)O)c(=O)oc12
10% | 13% | 9% | 17% |  |  |  | COCCNC(=O)c1cc2cc(Cl)ccc2oc1=N
> 70% | 40% | 9% | 33% | 1000 nM |  |  | COc1cccc2cc(C(=O)Nc3c(C#N)ncn3-c3ccccc3)c(=N)oc12
10% | 6% | 19% | 24% |  |  |  | O=C(NCCCO)c1cc2ccccc2oc1=O
> 70% | 1% | 42% | 47% | 631 nM |  |  | COc1cccc2cc(C(=O)NCCCO)c(=N)oc12
6% | 3% | 24% | 12% |  |  |  | COc1cccc2cc(C(=O)N[C@@H](CO)C(=O)O)c(=O)oc12
58% | 42% | 5% | 37% |  |  |  | COc1ccc(-n2cnc(C#N)c2NC(=O)c2cc3cccc(OC)c3oc2=N)cc1
24% | 18% | 28% | 19% |  |  |  | COc1cccc2cc(C(=O)NC(CO)(CO)CO)c(=N)oc12
41% | 1% | 10% | 18% |  |  |  | COc1cccc2cc(C(=O)Nc3c(C#N)ncn3-c3ccc(C#N)cc3)c(=N)oc12
5% | 0% | 28% | 17% |  |  |  | N=c1oc2ccc(Br)cc2cc1C(=O)NC1CCCC1
1% | 8% | 24% | 18% |  |  |  | O=C(NCCCO)c1cc2cccc(O)c2oc1=O
1% | 1% | 15% | 10% |  |  |  | COc1cccc2cc(C(C)=O)c(=O)oc12
7% | 1% | 25% | 14% |  |  |  | COc1cccc2cc(C(=O)NCC(O)CO)c(=O)oc12 (configuration not stated)
1% | 20% | 18% | 16% |  |  |  | O=C(NC1CCCC1)c1cc2ccccc2oc1=O
2% | 1% | 23% | 21% |  |  |  | O=C(NCC(O)CO)c1cc2cc(Cl)ccc2oc1=O (configuration not stated)
1% | 1% | 7% | 12% |  |  |  | COc1cccc2cc(C(=O)NCCO)c(=O)oc12
> 70% | 15% | 51% | 40% | 1580 nM |  |  | CCOC(CNC(=O)c1cc2cccc(OC)c2oc1=N)OCC
1% | 15% | 22% | 9% |  |  |  | O=C(NCCCN1CCN(CCCNC(=O)c2cc3ccccc3oc2=O)CC1)c1cc2ccccc2oc1=O

inhibition [1] | inhibition [2] | inhibition [3] | inhibition [4] | Ki [5] | pKb [6] | Ki [7] | Structure (SMILES)
15% | 0% | 9% | 7% |  |  |  | CCC(CO)NC(=O)c1cc2cc(Cl)ccc2oc1=N (configuration not stated)
1% | 8% | 10% | 5% |  |  |  | N=c1oc2ccc(Br)cc2cc1C(=O)NC1CCCCC1
8% | 10% | 4% | 11% |  |  |  | N=c1oc2ccc(Br)cc2cc1C(=O)NCC(O)CO (configuration not stated)
65% | 0% | 18% | 45% |  |  |  | COCCNC(=O)c1cc2cccc(OC)c2oc1=O
2% | 0% | 9% | 1% |  |  |  | O=C(O)CNC(=O)c1cc2ccccc2oc1=O
16% | 23% | 30% | 31% |  |  |  | COc1cc(Br)cc2cc(C(=O)NCCCO)c(=N)oc12
11% | 22% | 29% | 4% |  |  |  | O=C(NCC(O)CO)c1cc2cccc(O)c2oc1=O (configuration not stated)
> 70% | 23% | 44% | 30% | 398 nM | 6.36 |  | COc1cccc2cc(C(=O)NCCCOCCCCOCCCNC(=O)c3cc4cccc(OC)c4oc3=N)c(=N)oc12
> 70% | 11% | > 70% | 31% | 398 nM |  | 10000 nM | COc1cccc2cc(C(=O)NCCCNC(=O)c3cc4cccc(OC)c4oc3=N)c(=N)oc12
> 70% | 8% | > 70% | 55% | 501 nM |  | 1000 nM | COc1cccc2cc(C(=O)NCC(O)c3ccccc3)c(=N)oc12 (configuration not stated)
> 70% | 23% | 65% | 47% | 1000 nM |  |  | COc1cccc2cc(C(=O)NCCO)c(=N)oc12
66% | 6% | 39% | 24% |  |  |  | CCC(CO)NC(=O)c1cc2cccc(OC)c2oc1=N (configuration not stated)
3% | 24% | 4% | 20% |  |  |  | CCC(CO)NC(=O)c1cc2cc(Br)ccc2oc1=N (configuration not stated)
14% | 17% | 25% | 32% |  |  |  | N=c1oc2ccc(Br)cc2cc1C(=O)NCCCO
10% | 30% | 24% | 6% |  |  |  | COc1cccc2c1OC(C)(O)C(C(C)=O)=C2 (configuration not stated)
> 70% | 13% | > 70% | 44% | 1000 nM |  | 1260 nM | COc1cccc2cc(C(=O)NCCCCCO)c(=N)oc12
6% | 0% | 15% | 26% |  |  |  | N=c1oc2ccc(Br)cc2cc1C(=O)NCCO
